Experimental data from ChEMBL document CHEMBL5247600, “Rational design of metabolically stable HDAC inhibitors: An overhaul of trifluoromethyl ketones” (Eur J Med Chem, 2022).
Calls of active or inactive are those of the source. The rule behind the calls is not given here.

Legend:
HCT-116 [1] = test: Anticancer activity against human HCT-116 cells assessed as cell growth inhibition incubated for 3 days by methylene blue staining based colorimetric assay; type: functional; settings: HCT-116, 72 h
HeLa = test: cells; type: functional, cell-based; settings: Homo sapiens, 72 h
[2] = test system: Panel NCI-60 (60 carcinoma cell lines); test: Anticancer activity against human Panel NCI-60 (60 carcinoma cell lines) cells assessed as cell growth inhibition at 10 uM incubated for 3 days by methylene blue staining based colorimetric assay relative to control; type: functional; design: scale not given: the % may be the effect or the level left; settings: time 3 day
Procedure, shortened: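 NCI-60 one-dose screen at a single concentration of 10 μM. Read-out is mean growth percentage across the panel; positive values denote cytostatic activity and negative values cytotoxicity.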

[3] = test system: Panel NCI-60 (60 carcinoma cell lines); test: Anticancer activity against human Panel NCI-60 (60 carcinoma cell lines) cells assessed as cell growth inhibition incubated for 3 days by methylene blue staining based colorimetric assay relative to control; type: functional; settings: 72 h, time 3 day
Procedure, shortened: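 NCI-60 five-dose screen at five concentrations. TGI is the concentration giving total growth inhibition.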

MDA-MB-468 = test: cells; type: functional, cell-based; settings: Homo sapiens, MDA-MB-468, 72 h
MDA-MB-231 = test: Anticancer activity against human MDA-MB-231 cells assessed as cell growth inhibition incubated for 3 days by methylene blue staining based colorimetric assay; type: functional; settings: MDA-MB-231, 72 h
Procedure, shortened: (§1)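 Cells kept in DMEM with 10% calf or fetal bovine serum plus penicillin/streptomycin (1000 U/ml each) at 37 °C, 5% CO2. Seeded at 5000/well (n = 3), treated next day, then after 3 days fixed/stained 30 min at room temperature with methylene blue saturated in 50% ethanol.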

U2OS = test: Anticancer activity against human U2OS cells assessed as cell growth inhibition incubated for 3 days by methylene blue staining based colorimetric assay; type: functional; settings: 72 h; procedure, shortened: as §1
HT-1080 = test: Anticancer activity against human HT-1080 cells assessed as cell growth inhibition incubated for 3 days by methylene blue staining based colorimetric assay; type: functional; settings: HT-1080, 72 h; procedure, shortened: as §1
NCI-H522 = test: cells; type: functional, cell-based; settings: Homo sapiens, NCI-H522, 72 h
[4] = test system: Panel NCI-60 (60 carcinoma cell lines); test: Anticancer activity against human Panel NCI-60 (60 carcinoma cell lines) cells assessed as total cell growth inhibition incubated for 3 days by methylene blue staining based colorimetric assay relative to control; type: functional; settings: 72 h, time 3 day
Procedure, shortened: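 NCI-60 five-dose screen at five concentrations. […] TGI is the concentration giving total growth inhibition.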

[5] = Metabolic stability in human Liver S9 fraction assessed as disappearance of compound and measured after 2 hrs by LC-ESI-MS analysis; type: ADME, subcellular; settings: s9, 2 h
Procedure, shortened: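 Human liver S9 fraction assay. Substrate 0.02 mM, 0.1 M buffer and 1 mM NADPH preincubated 10 min at 37 °C, then S9 (0.5 mg) added in 1 mL total; run in duplicate. Aliquots taken every 15 min or at 1 h and 2 h, residue taken up in methanol, diluted 1:1 with water and analysed by LC-ESI-MS tracking M+1 ions.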

HCT-116 [6] = test: Induction of apoptosis in human HCT116 cells assessed as increase in cleaved PARP1 level at 4 to 8 uM incubated for 24 hrs by Western blot analysis; type: functional, cell-based; settings: dose 4-8 µM
Procedure, shortened: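 HCT116 cells treated 24 h at the indicated concentrations. Lysates normalized by BCA, run on 12.5% SDS-PAGE and transferred to PVDF. Blocked 1 h in 5% milk/PBST, primary antibody against cleaved PARP overnight at 4 °C, then HRP secondary 1:10 000 and ECL detection.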

Compound	IC50 (HCT-116 [1]) [µM]	further results
C/C(=N\O)C(=O)NCCCCC(=O)Nc1ccccc1	> 100	–
O=C(CCCCCCNC(=O)C(O)(O)C(F)(F)F)Nc1nc2ccccc2s1	2.37	IC50 (HeLa): 1.52 µM; Activity [2]: -2.45%; GI50 [3]: 3.39 µM; IC50 (MDA-MB-468): 1.31 µM; IC50 (MDA-MB-231): 1.83 µM; IC50 (U2OS): 1.41 µM; IC50 (HT-1080): 2.65 µM; IC50 (NCI-H522): 2.86 µM; TGI [4]: 21.4 µM
OC(c1c(F)c(F)c(-n2cc(-c3ccccc3)nn2)c(F)c1F)C(F)(F)F (stereo not drawn)	> 100	–
NC(=O)C(=O)NCCCCCC(=O)Nc1ccccc1	> 100	–
C/C(=N\O)C(=O)NCCCCCC(=O)Nc1ccccc1	> 100	–
O=C(CCCCCNC(=O)c1ccc[nH]1)Nc1ccccc1	> 100	–
C/C(=N\O)C(=O)NCCCCCCC(=O)Nc1ccccc1	> 100	–
O=C(CCCCNC(=O)c1cc(=O)c(O)co1)Nc1ccccc1	> 100	–
COc1ccc2sc(NC(=O)CCCCCCNC(=O)C(O)(O)C(F)(F)F)nc2c1	2.18	Activity [2]: -4.91%; GI50 [3]: 1.23 µM; Activity (HCT-116 [6]): Active; IC50 (MDA-MB-468): 3.65 µM; IC50 (MDA-MB-231): 0.81 µM; IC50 (U2OS): 3.29 µM; IC50 (HT-1080): 2.28 µM; IC50 (NCI-H522): 3.23 µM; TGI [4]: 12.3 µM
O=C(CCCCCCNC(=O)C(O)(O)C(F)(F)F)Nc1ccc(Cl)cc1	4.23	Activity [2]: 15.99%; GI50 [3]: 5.13 µM; TGI [4]: 26.9 µM
O=C(CCCCCCC(=O)Nc1ccccc1)NO [VORINOSTAT]	–	IC50 (HT-1080): 3.56 µM
COc1ccc(-c2cnc(NC(=O)CCCCCCNC(=O)C(O)(O)C(F)(F)F)s2)cc1	–	TGI [4]: 8.51 µM
O=C(CCCCCNC(=O)c1cc(=O)c(O)co1)Nc1ccccc1	> 100	–
NC(=O)C(=O)NCCCCCCCC(=O)Nc1ccccc1	> 100	–

Now from value to compound, other results behind:

IC50 (HCT-116 [1]) [µM]	Compound	further results
6.48	O=C(CCCCCCNC(=O)C(O)(O)C(F)(F)F)Nc1cccc2ccccc12	–
6.47	O=C(CCCCCCNC(=O)C(O)(O)C(F)(F)F)Nc1nc2ccc(F)cc2s1	–
22.2	O=C(CCCCCCNC(=O)C(O)(O)C(F)(F)F)Nc1c(F)cc(F)cc1F	–
12.1	O=C(CCCCCCNC(=O)C(O)(O)C(F)(F)F)Nc1nc2ccc(Br)cc2o1	–
9.11	O=C(CCCCCCNC(=O)C(O)(O)C(F)(F)F)Nc1ccc(S(F)(F)(F)(F)F)cc1	–
3.87	COc1ccc(OC)c(NC(=O)CCCCCCNC(=O)C(O)(O)C(F)(F)F)c1	Activity [2]: 35%
> 40	O=C(CCCCCCNC(=O)C(O)C(F)(F)F)Nc1nccs1 (stereo not drawn)	Stability [5]: Stable
> 40	O=C(CCCCCCC(O)C(F)(F)F)Nc1ccccc1 (stereo not drawn)	–
20.3	O=C(CCCCNC(=O)C(O)(O)C(F)(F)F)Nc1ccccc1	–
14.5	O=C(CCCCCCNC(=O)C(O)(O)C(F)(F)F)Nc1ccccc1Br	–
10.3	O=C(CCCCCCNC(=O)C(O)(O)C(F)(F)F)Nc1nc2ccc(Br)cc2s1	–
14.1	COc1cc(NC(=O)CCCCCCNC(=O)C(O)(O)C(F)(F)F)cc(OC)c1OC	–
3.06	O=C(CCCCCCNC(=O)C(O)(O)C(F)(F)F)Nc1cccc(Br)c1	–
10.8	O=C(CCCCCCNC(=O)C(O)(O)C(F)(F)F)Nc1nccs1	Stability [5]: Stable
12.1	CC(=O)c1ccc(NC(=O)CCCCCCNC(=O)C(O)(O)C(F)(F)F)cc1	–
